test system: SNB-19; experiment: Growth inhibition of human SNB-19 cells assessed as cell growth at 10 uM incubated for 48 hrs by sulforhodamine B assay relative to control; type: functional; settings: read-out: Activity
How it was run: (§1)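 Run by the NCI Developmental Therapeutics Program as part of its 60-line human tumour panel. Each compound tested at a single 10 µM dose. Growth expressed as % relative to untreated control cells (100%).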

First: COc1ccc(S(=O)(=O)n2ccc(-c3ccc4c(c3)CCC(C)(C)O4)n2)cc1
Second: Nc1c(C(=O)N(c2ccccc2)c2ccccc2)sc2nc3c(cc12)C(=O)CCC3
The growth at 10 µM of the first is lower: 87.1% for the first, 104% for the second.

test system: OVCAR-8; experiment: Growth inhibition of human OVCAR-8 cells assessed as cell growth at 10 uM incubated for 48 hrs by sulforhodamine B assay relative to control; type: functional; settings: read-out: Activity; how it was run: as §1

First: COc1ccc(S(=O)(=O)n2ccc(-c3ccc4c(c3)CCC(C)(C)O4)n2)cc1
Second: Nc1c(C(=O)N(c2ccccc2)c2ccccc2)sc2nc3c(cc12)C(=O)CCC3
The growth at 10 µM of the first is lower: 83.8% for the first, 105% for the second.

test system: OVCAR-4; experiment: Growth inhibition of human OVCAR-4 cells assessed as cell growth at 10 uM incubated for 48 hrs by sulforhodamine B assay relative to control; type: functional; settings: read-out: Activity; how it was run: as §1

`COc1ccc(S(=O)(=O)n2ccc(-c3ccc4c(c3)CCC(C)(C)O4)n2)cc1` was tested, and the growth at 10 µM was 52.3%.

test system: SF-268; experiment: Growth inhibition of human SF-268 cells assessed as cell growth at 10 uM incubated for 48 hrs by sulforhodamine B assay relative to control; type: functional; settings: read-out: Activity; how it was run: as §1

Going from `COc1ccc(S(=O)(=O)n2ccc(-c3ccc4c(c3)CCC(C)(C)O4)n2)cc1` to `Nc1c(C(=O)N(c2ccccc2)c2ccccc2)sc2nc3c(cc12)C(=O)CCC3`, the growth at 10 µM rises from 94.7% to 99.8%.

test system: T47D; experiment: Growth inhibition of human T47D cells assessed as cell growth at 10 uM incubated for 48 hrs by sulforhodamine B assay relative to control; type: functional; settings: read-out: Activity; how it was run: as §1

First: COc1ccc(S(=O)(=O)n2ccc(-c3ccc4c(c3)CCC(C)(C)O4)n2)cc1
Second: Nc1c(C(=O)N(c2ccccc2)c2ccccc2)sc2nc3c(cc12)C(=O)CCC3
The growth at 10 µM of the first is lower: 46.7% for the first, 99.5% for the second.

test system: DU-145; experiment: Growth inhibition of human DU-145 cells assessed as cell growth at 10 uM incubated for 48 hrs by sulforhodamine B assay relative to control; type: functional; settings: read-out: Activity
How it was run: (§2)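 NCI Developmental Therapeutics Program NCI60 panel. Compounds that were active in the 10 µM one-dose screen went on to dose–response testing. Growth at each concentration is expressed relative to untreated control (100%). GI50 (concentration giving 50% of maximal inhibition of proliferation) and TGI (concentration giving total growth inhibition) were derived from the curves.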

For `Nc1c(C(=O)N(c2ccccc2)c2ccccc2)sc2nc3c(cc12)C(=O)CCC3`, the growth at 10 µM was 68.6%.

test system: COLO 205; experiment: Growth inhibition of human COLO 205 cells assessed as cell growth at 10 uM incubated for 48 hrs by sulforhodamine B assay relative to control; type: functional; settings: read-out: Activity; how it was run: as §2

Going from `COc1ccc(S(=O)(=O)n2ccc(-c3ccc4c(c3)CCC(C)(C)O4)n2)cc1` to `Nc1c(C(=O)N(c2ccccc2)c2ccccc2)sc2nc3c(cc12)C(=O)CCC3`, the growth at 10 µM rises from 107% to 109%.

test system: LOX IMVI; experiment: Growth inhibition of human LOX IMVI cells assessed as cell growth at 10 uM incubated for 48 hrs by sulforhodamine B assay relative to control; type: functional; settings: read-out: Activity
How it was run: (§3)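 Submitted to the NCI Developmental Therapeutics Program for the NCI60 human tumour cell line panel. First screen at a single 10 µM concentration. Read-out is growth relative to untreated control cells set at 100%.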

Going from `COc1ccc(S(=O)(=O)n2ccc(-c3ccc4c(c3)CCC(C)(C)O4)n2)cc1` to `Nc1c(C(=O)N(c2ccccc2)c2ccccc2)sc2nc3c(cc12)C(=O)CCC3`, the growth at 10 µM rises from 79.5% to 94.3%.

test system: CAKI-1; experiment: Growth inhibition of human CAKI-1 cells assessed as cell growth at 10 uM incubated for 48 hrs by sulforhodamine B assay relative to control; type: functional; settings: read-out: Activity; how it was run: as §2

`COc1ccc(S(=O)(=O)n2ccc(-c3ccc4c(c3)CCC(C)(C)O4)n2)cc1` gave a growth at 10 µM of 63.3%.

test system: TK-10; experiment: Growth inhibition of human TK-10 cells assessed as cell growth at 10 uM incubated for 48 hrs by sulforhodamine B assay relative to control; type: functional; settings: read-out: Activity; how it was run: as §1

Going from `COc1ccc(S(=O)(=O)n2ccc(-c3ccc4c(c3)CCC(C)(C)O4)n2)cc1` to `Nc1c(C(=O)N(c2ccccc2)c2ccccc2)sc2nc3c(cc12)C(=O)CCC3`, the growth at 10 µM rises from 68.2% to 113%.

test system: SK-OV-3; experiment: Growth inhibition of human SK-OV-3 cells assessed as cell growth at 10 uM incubated for 48 hrs by sulforhodamine B assay relative to control; type: functional; settings: read-out: Activity; how it was run: as §1

First: COc1ccc(S(=O)(=O)n2ccc(-c3ccc4c(c3)CCC(C)(C)O4)n2)cc1
Second: Nc1c(C(=O)N(c2ccccc2)c2ccccc2)sc2nc3c(cc12)C(=O)CCC3
The growth at 10 µM of the first is lower: 90.4% for the first, 108% for the second.

test system: HT-29; experiment: Growth inhibition of human HT-29 cells assessed as cell growth at 10 uM incubated for 48 hrs by sulforhodamine B assay relative to control; type: functional; settings: read-out: Activity; how it was run: as §3

`COc1ccc(S(=O)(=O)n2ccc(-c3ccc4c(c3)CCC(C)(C)O4)n2)cc1` and `Nc1c(C(=O)N(c2ccccc2)c2ccccc2)sc2nc3c(cc12)C(=O)CCC3` are the same in growth at 10 µM: 84.5% for the first, 84.5% for the second.

test system: SW-620; experiment: Growth inhibition of human SW-620 cells assessed as cell growth at 10 uM incubated for 48 hrs by sulforhodamine B assay relative to control; type: functional; settings: read-out: Activity; how it was run: as §1

Going from `COc1ccc(S(=O)(=O)n2ccc(-c3ccc4c(c3)CCC(C)(C)O4)n2)cc1` to `Nc1c(C(=O)N(c2ccccc2)c2ccccc2)sc2nc3c(cc12)C(=O)CCC3`, the growth at 10 µM falls from 90.3% to 89.3%.

test system: MDA-MB-231; experiment: Growth inhibition of human MDA-MB-231 cells assessed as cell growth at 10 uM incubated for 48 hrs by sulforhodamine B assay relative to control; type: functional; settings: read-out: Activity; how it was run: as §3

First: COc1ccc(S(=O)(=O)n2ccc(-c3ccc4c(c3)CCC(C)(C)O4)n2)cc1
Second: Nc1c(C(=O)N(c2ccccc2)c2ccccc2)sc2nc3c(cc12)C(=O)CCC3
The growth at 10 µM of the first is higher: 87.7% for the first, 85.9% for the second.

test system: HCC 2998; experiment: Growth inhibition of human HCC 2998 cells assessed as cell growth at 10 uM incubated for 48 hrs by sulforhodamine B assay relative to control; type: functional; settings: read-out: Activity; how it was run: as §2

Compared with `COc1ccc(S(=O)(=O)n2ccc(-c3ccc4c(c3)CCC(C)(C)O4)n2)cc1`, `Nc1c(C(=O)N(c2ccccc2)c2ccccc2)sc2nc3c(cc12)C(=O)CCC3` is higher in growth at 10 µM: 88.9% for the first, 116% for the second.

test system: 786-0; experiment: Growth inhibition of human 786-0 cells assessed as cell growth at 10 uM incubated for 48 hrs by sulforhodamine B assay relative to control; type: functional; settings: read-out: Activity; how it was run: as §2

First: COc1ccc(S(=O)(=O)n2ccc(-c3ccc4c(c3)CCC(C)(C)O4)n2)cc1
Second: Nc1c(C(=O)N(c2ccccc2)c2ccccc2)sc2nc3c(cc12)C(=O)CCC3
The growth at 10 µM of the first is lower: 67.6% for the first, 104% for the second.

test system: MCF7; experiment: Growth inhibition of human MCF7 cells assessed as cell growth at 10 uM incubated for 48 hrs by sulforhodamine B assay relative to control; type: functional; settings: read-out: Activity; how it was run: as §3

First: COc1ccc(S(=O)(=O)n2ccc(-c3ccc4c(c3)CCC(C)(C)O4)n2)cc1
Second: Nc1c(C(=O)N(c2ccccc2)c2ccccc2)sc2nc3c(cc12)C(=O)CCC3
The growth at 10 µM of the first is lower: 73.5% for the first, 99.6% for the second.

test system: RPMI-8226; experiment: Growth inhibition of human RPMI-8226 cells assessed as cell growth at 10 uM incubated for 48 hrs by sulforhodamine B assay relative to control; type: functional; settings: read-out: Activity; how it was run: as §1

First: COc1ccc(S(=O)(=O)n2ccc(-c3ccc4c(c3)CCC(C)(C)O4)n2)cc1
Second: Nc1c(C(=O)N(c2ccccc2)c2ccccc2)sc2nc3c(cc12)C(=O)CCC3
The growth at 10 µM of the first is lower: 49.2% for the first, 94.8% for the second.

test system: SK-MEL-2; experiment: Growth inhibition of human SK-MEL-2 cells assessed as cell growth at 10 uM incubated for 48 hrs by sulforhodamine B assay relative to control; type: functional; settings: read-out: Activity; how it was run: as §1

First: COc1ccc(S(=O)(=O)n2ccc(-c3ccc4c(c3)CCC(C)(C)O4)n2)cc1
Second: Nc1c(C(=O)N(c2ccccc2)c2ccccc2)sc2nc3c(cc12)C(=O)CCC3
The growth at 10 µM of the first is lower: 84.4% for the first, 117% for the second.

test system: NCI-H522; experiment: Growth inhibition of human NCI-H522 cells assessed as cell growth at 10 uM incubated for 48 hrs by sulforhodamine B assay relative to control; type: functional; settings: read-out: Activity; how it was run: as §3

First: COc1ccc(S(=O)(=O)n2ccc(-c3ccc4c(c3)CCC(C)(C)O4)n2)cc1
Second: Nc1c(C(=O)N(c2ccccc2)c2ccccc2)sc2nc3c(cc12)C(=O)CCC3
The growth at 10 µM of the first is lower: 55.6% for the first, 103% for the second.

test system: BT-549; experiment: Growth inhibition of human BT-549 cells assessed as cell growth at 10 uM incubated for 48 hrs by sulforhodamine B assay relative to control; type: functional; settings: read-out: Activity
How it was run: (§4)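 NCI Developmental Therapeutics Program NCI60 human tumour cell line panel, one-dose primary screen with every compound at 10 µM. Growth is expressed as % of untreated control cells (100%).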

Compared with `COc1ccc(S(=O)(=O)n2ccc(-c3ccc4c(c3)CCC(C)(C)O4)n2)cc1`, `Nc1c(C(=O)N(c2ccccc2)c2ccccc2)sc2nc3c(cc12)C(=O)CCC3` is lower in growth at 10 µM: 65.5% for the first, 55.4% for the second.

test system: NCI-H23; experiment: Growth inhibition of human NCI-H23 cells assessed as cell growth at 10 uM incubated for 48 hrs by sulforhodamine B assay relative to control; type: functional; settings: read-out: Activity; how it was run: as §3

Going from `COc1ccc(S(=O)(=O)n2ccc(-c3ccc4c(c3)CCC(C)(C)O4)n2)cc1` to `Nc1c(C(=O)N(c2ccccc2)c2ccccc2)sc2nc3c(cc12)C(=O)CCC3`, the growth at 10 µM rises from 59.6% to 101%.

test system: K562; experiment: Growth inhibition of human K562 cells assessed as cell growth at 10 uM incubated for 48 hrs by sulforhodamine B assay relative to control; type: functional; settings: read-out: Activity; how it was run: as §3

Going from `COc1ccc(S(=O)(=O)n2ccc(-c3ccc4c(c3)CCC(C)(C)O4)n2)cc1` to `Nc1c(C(=O)N(c2ccccc2)c2ccccc2)sc2nc3c(cc12)C(=O)CCC3`, the growth at 10 µM rises from 55.6% to 113%.

test system: ACHN; experiment: Growth inhibition of human ACHN cells assessed as cell growth at 10 uM incubated for 48 hrs by sulforhodamine B assay relative to control; type: functional; settings: read-out: Activity; how it was run: as §4

Compared with `COc1ccc(S(=O)(=O)n2ccc(-c3ccc4c(c3)CCC(C)(C)O4)n2)cc1`, `Nc1c(C(=O)N(c2ccccc2)c2ccccc2)sc2nc3c(cc12)C(=O)CCC3` is higher in growth at 10 µM: 104% for the first, 110% for the second.

test system: SR; experiment: Growth inhibition of human SR cells assessed as cell growth at 10 uM incubated for 48 hrs by sulforhodamine B assay relative to control; type: functional; settings: read-out: Activity; how it was run: as §1

Work on `Nc1c(C(=O)N(c2ccccc2)c2ccccc2)sc2nc3c(cc12)C(=O)CCC3` yielded a growth at 10 µM of 55.6%.
